This note sets out measurements from ChEMBL document CHEMBL1138440, “Phosphorous acid analogs of novel P2-P4 macrocycles as inhibitors of HCV-NS3 protease” (Bioorg Med Chem Lett, 2009).

The subject of assay [1] is Hepatitis C virus. In words: Inhibition of HCV genotype 1b NS3/4A protease. Set-up: species or system Hepatitis C virus subtype 1b. The method in brief:
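Full-length HCV NS3/4A protease; inhibition reported as Ki. Mean of at least three independent experiments.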

In assay [2] the test system is Hepatitis C virus. In words: Antiviral activity against HCV infected in human HuH7 cells by subgenomic replication assay in presence of 50% normal human serum. Format: functional, organism-based, Hepacivirus hominis, Huh-7. In outline: (§1)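 HCV replicon replication assay in Huh-7 cells; EC50 is the concentration giving 50% inhibition of replication. Run with 10% fetal calf serum (low serum) or 50% normal human serum (to gauge protein binding). Mean of at least three independent experiments.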

Assay [3] deals with Hepatitis C virus. In words: Antiviral activity against HCV infected in human HuH7 cells by subgenomic replication assay in presence of 10% fetal calf serum. Format: functional, organism-based, Hepacivirus hominis. The conditions noted are these: Huh-7. The method in brief: as §1

`C=C[C@H]1C[C@]1(NC(=O)[C@@H]1C[C@@H]2CN1C(=O)[C@H](C(C)(C)C)NC(=O)OCC(C)(C)CCCCc1cccc3c1CN(C3)C(=O)O2)C(=O)O` gave an inhibition constant (Ki) with Hepatitis C virus [1] of 2.8 µM.
`C=CC1CC1(NC(=O)[C@@H]1C[C@@H]2CN1C(=O)[C@H](C(C)(C)C)NC(=O)OCC(C)(C)CCCCc1cccc3c1CN(C3)C(=O)O2)P(C)(=O)O` (mixture of isomers): the EC50 is 0.25 µM with Hepatitis C virus [2] (Hepatitis C virus, Huh-7) and 0.5 µM in the assay with Hepatitis C virus [3]. In addition, the Ki in the assay with Hepatitis C virus [1] was 0.002 µM.
In turn, `C=CC1CC1(NC(=O)[C@@H]1C[C@@H]2CN1C(=O)[C@H](C(C)(C)C)NC(=O)OCC(C)(C)CCCCc1cccc3c1CN(C3)C(=O)O2)P(=O)(O)O` (mixture of isomers) yielded a Ki in the assay with Hepatitis C virus [1] of 0.016 µM.
On to `C=CC1CC1(NC(=O)[C@@H]1C[C@@H]2CN1C(=O)[C@H](C(C)(C)C)NC(=O)OCC(C)(C)CCCCc1cccc3c1CN(C3)C(=O)O2)P(=O)(O)OCC` (mixture of isomers), for which the EC50 in the assay with Hepatitis C virus [2] (Hepatitis C virus, Huh-7) turned out to be 2.4 µM; in the assay with Hepatitis C virus [3] it was 0.66 µM. This compound came in with a Ki with Hepatitis C virus [1] of 0.07 µM.
Take `C=CC1CC1(NC(=O)[C@@H]1C[C@@H]2CN1C(=O)[C@H](C(C)(C)C)NC(=O)OCC(C)(C)CCCCc1cccc3c1CN(C3)C(=O)O2)P(=O)(OCC)OCC` (single isomer, unassigned): the EC50 was determined as 15 µM in the assay on Hepatitis C virus [2] (Hepatitis C virus, Huh-7) and 20 µM in the assay with Hepatitis C virus [3].
For the compound `C=CC1CC1(NC(=O)[C@@H]1C[C@@H]2CN1C(=O)[C@H](C(C)(C)C)NC(=O)OCC(C)(C)CCCCc1cccc3c1CN(C3)C(=O)O2)P(=O)(OCC)OCC` (stereo in doubt), the concentration giving a half-maximal response (EC50) in the assay on Hepatitis C virus [2] (huh-7) worked out at 20 µM. Also, the Ki with Hepatitis C virus [1] was determined as 2.9 µM.
